Measured values: the EternaBench riboswitch data

Test system: MS2 coat protein
Experiment: apparent Kd, MS2 coat protein; higher = weaker binding; RNA-MaP array; FMN 200 µM where present
Outline: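 SNAP-549-labelled MS2 coat protein, doubled from 0.7 or 1.5 nM to 3 µM, was titrated over designs transcribed by stalled E. coli RNA polymerase on Illumina sequencing-chip clusters. Titrations were run without and then with constant ligand in 100 mM Tris-HCl pH 7.5, 80 mM KCl, 4 mM MgCl2, BSA, DTT, yeast tRNA and Tween-20. The apparent Kd is the median of filtered per-cluster fits to green signal normalised to red-channel RNA signal and control-cluster median Fmax.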

[1] = designed as: OFF switch for flavin mononucleotide, no ligand
[2] = ligand present: flavin mononucleotide, designed as: OFF switch for flavin mononucleotide
[3] = designed as: ON switch for flavin mononucleotide, no ligand
[4] = ligand present: flavin mononucleotide, designed as: ON switch for flavin mononucleotide

Sequence | apparent Kd [1] [nM] | apparent Kd [2] [nM] | apparent Kd [3] [nM] | apparent Kd [4] [nM]
GUCUUCCUAGGAUAUACAUGAGGAUCACCCAUGUACAGUUUCGUCUAGGGAUACUCGCGUAGAAGGAGGUGGAU | 20.8 | 26.5 |  | 
UUGGACGUCGUAGCAUAUGUAGGAUAUUCCUACAUGAGGAUCACCCAUGUUGACAUGGAAGAAGGACAGAAGGACGAUGUCCAU |  |  | 146 | 5.47
CUGAAGUCAGGAUAUUGUUAAUUUAGUUGUUUGUAUUAGUUCGAGAAGGGACAUGAGGAUCACCCAUGUAAGUC | 32 | 27.1 |  | 
AACGAGCAAGAUUAUUAUGAAUAAACAUGAGGAUCACCCAUGUAGGAUAUGCAGUGGAAUACACUGCAGAAGGACAUAAGCUCG | 7.2 | 19 |  | 
GGAAUAUUUACAGGAUAUGUUUUGUUAAGUCGAGCAGAAGGGUGGAUGUCUUACACGGUUUGUUACAUGAGGAUCACCCAUGUC |  |  | 264 | 260
CUUCAACAAGGAUAUGCCAUGGAUCGACACUGUUACGCGAAACAUGAGGAUCACCCAUGUAGAAGGUGUUGAGA | 78.5 | 96.2 |  | 
GGAUAUGUCGUCUACAUGAGGAUCACCCAUGUUGAUAAACAUGAGGAUAUUGAUAAGAAUUGUAUCGAGAAGGUAUGUAGGUCC |  |  | 106 | 89.5
AAAUAAAUGUAAGGAUAUCGGUUUCAGAGAACGCGAGAAGGUACAUGAGGAUCACCCAUGUUCCGUUGGGUUAACUUGAUCGCC | 7.14 | 13.6 |  | 
CUGCUGGAGCUUUGCUUUAGUCGUACAUGAGGAUCACCCAUGUAGGAUAUGGUAGGCUAUGCUUACUAGAAGGAUAGAGUGGUC | 62.3 | 32.2 |  | 
UUAGAACAUGAGGAUCACCCAUGUGAGGAUAUGCAAUACUAAUAUUAAGAUAAUUAUAGCAGAAGGCACGUAGU | 34.3 | 47.7 |  | 
UGGUACAUGGGAGGAUAUCAUGUAGACACAUGAGGAUCACCCAUGUCGAUGGAGACAUCGGAGAUUGAGAAGGCCCAUGUACCU |  |  | 226 | 8.3
AUAUAGAUGGUCAGGAUAUGCUAGUGGUAACAGUAGCAGAAGGGACAUGAGGAUCACCCAUGUGGGUCCUGCUC | 22.3 | 64 |  | 
GGACCGUCCAGAGUUGGCGGUCGGCAGGAUAUGACAUGAGGAUCACCCAUGUGAACUCCAUUGGGUCAGAAGGGCCACGACGAU | 25.2 | 94.7 |  | 
UUCAGCUCGUGAGGAUAUACAUGUGCUGGAAACAGCACUAAUAGAAUCACAUGAGGAUCACCCAUGUAGAAGGCACGAGCUGAG | 17.2 | 40.1 |  | 
UCUUCACAUGAGGAUCACCCAUGUGAGGAUAUGGAUUCGCUGGCCGUAGCCAGUGGAUCCAGAAGGCGCAUGAU | 23.8 | 25 |  | 
UUUCAGCAAGGAUAUACGGGCUGUGCUUUUCAUUUCUUACAACAUGAGGAUCACCCAUGUAGAAGGUGCUUCUU | 297 | 736 |  | 
GCUAUUGGCUAAGGAUAUGGAUACAUGAGGAUCACCCAUGUAAGAAUUGUGAUCAUAUAAAUGAUCCAGAAGGUAGCUGUUAGC | 280 | 502 |  | 
UGGUACAUGGGAGGAUAUGGGAUGAUAACAUGAGGAUCACCCAUGUUAAAGAUGCCGAGAGGCAACUAGAAGGCCCAUGUACCU |  |  | 281 | 62.4
UCGUCCACGGAGAAGGGCACAUGAGGAUCACCCAUGUGGGCUUGGUGGUGGUGGUGUUAAAAUGUGUAGGAUAUCCAGGGCCGU | 19.5 | 20.6 |  | 
UAGGUACAUGAGGAUCACCCAUGUGAGGAUAUAGAUGAAGAUUGCGAGAGGGAGAGGACUAGAAGGCACAGUGG | 33.3 | 36.8 |  | 
CCUAUGUGAGGAUAUCACUGGUCUUCUCACUGGAUGAUUAGUGAGAAGGCACAUGAGGAUCACCCAUGUCGGUG | 656 | 451 |  | 
CUGUUACGUGUAGGAUAUGCAUAUUCCCAUUAUGCAGAAGGACAUGAGGAUCACCCAUGUAUGUUAUUAUCAUGUGUUACAUGC | 34.6 | 153 |  | 
UUAAAUCAUGUAGGAUAUGCAUGGCGAAGCUACGCAGAAGGACAUGAGGAUCACCCAUGUGCUAGCUACCGAGUACGGUGGCAA | 64.9 | 251 |  | 
GUGGUCAGACAUGAGGAUCACCCAUGUGGAAUAAAUAAGGACUAGGAUAUGGAAUAUAGGAUAUACCAGAAGGAGUGGUUGGUG |  |  | 56.4 | 60
GGAGAUACAUGAGGAUCACCCAUGUAGGAUAUCGAGUAUAUAUAUGGCGAAAGCCAUAUAUAUAUCGAGAAGGGCGUACACACC | 8.84 | 7.75 |  | 
GCCAUCGCAUGAGGAUAUGGUCUGCUUUGCAGACCAGAAGGCAUGUCAUAAGACAUGAGGAUCACCCAUGUAGUUAAGAUGGCA |  |  | 800 | 43.9
CGCUCAAUUACUUAGGAUAGAAUCAGAAGGCGUAACAUGAGGAUCACCCAUGUAUAGACGUGUAACGAGGAUAUGAAUUGAGCG | 5.36 | 5.34 |  | 
UAGGGAGGAGGGAGGGAGACAUGAGGAUCACCCAUGUAAAGUCAGGAUAUUCUCAUAUUAUAUUAGGAGAAGGGAUACAUAUCU | 47.5 | 13.8 |  | 

Sequence | apparent Kd [1] [nM] | apparent Kd [2] [nM] | apparent Kd [3] [nM] | apparent Kd [4] [nM]
AGGAGUUUGUAGAAGGACGACUAUUAAGUUUUCGUAGGAUAUACUAUUUACAUGAGGAUCACCCAUGUUUAAAUGGAACAAUGU | 7.85 | 9.08 |  | 
GGUACUCAAAGAGUACCAAUACGAACAUGAGGAUCACCCAUGUAGGAUAUGAAAACGCCGGAGUAUCAGAAGGACAUGUGCCUA | 12.6 | 21.3 |  | 
UGCUAGUCAGGAUAUACGAACAUGUCAAAAGACGUGAAGGGACAUGAGGAUCACCCAUGUAGAAGGGACUAGCU | 38.4 | 129 |  | 
UAUAUAUAGUAAGGAUAUGUAUUAAAUUUAUAAACAGAAGGUACUGACAUGAGGAUCACCCAUGUUUUAGUGUGGGCAUGUAGA | 99.6 | 148 |  | 
UCGUACAUUCGAGGAUAUCGGUGAUAUAUAUUACGAGAAGGCGAUUGUUUGUUUUACGCCUUAGACAUGAGGAUCACCCAUGUA |  |  | 77.7 | 55.2
CCGGAAUUACAGGAUAUAGGAGUCGAUAGACACCUAGAAGGGUAGACAUGAGGAUCACCCAUGUGUCCUACCGG | 273 | 182 |  | 
AAAAAGUGAGGAUAUGCUGCUCGUCACUUGCGUGAUGAGUAGCAGAAGGCACAUGAGGAUCACCCAUGUAAAGA | 39 | 49.7 |  | 
UCAUGAUAUGUAGGAUAUCACUUUAAUUGAUUAAUAUAUGAAUAUAGAAUUUGAGAAGGACAUUUACAUGAGGAUCACCCAUGU | 12.9 | 9.67 |  | 
GGCUUAAACACAGGAUAUGGCCUCAGAGUAAGGCCAGAAGGGUGAAGUUCUCAUACAUGAGGAUCACCCAUGUCAAGGAGGCUA |  |  | 521 | 204
GCGUCAGAAUUAAUUGUGACAGACAGAAGGCAAUAGUAUGUGACCGACAUGAGGAUCACCCAUGUUGAGGAUAUGUAUUGACAC | 5.68 | 7.08 |  | 
GUCAGCUCGUGAGGAUAUACAACACUGCUUCGGCAAUGUAUUAAGAUCACAUGAGGAUCACCCAUGUAGAAGGCACGAGCUGAU | 9.99 | 164 |  | 
GUCCGGCGUGUAGGAUAUGGAUCCGAUUAGGAUCCAGAAGGACAUGAGGAUCACCCAUGUACAUGUAAACAGUCAUCACCGGAA | 9.2 | 57.7 |  | 
AAUGGGUGUGUGAGGAUAUACGAUGGCAGUUGCCAGUAGAAGGUACAUGAGGAUCACCCAUGUGUCCAAAAGUG | 13.2 | 16 |  | 
CUACUCGUUGUGAGGAUAUCGUUUUCGUCACGGAUCGAGAAGGCACAUGAGGAUCACCCAUGUUUGAUGUGGAU | 32.1 | 79.7 |  | 
GCCAGUUAUGUAGGAUAUGCGAGGCGAGCCUGAGCAGAAGGACAUGAGGAUCACCCAUGUAUUGCGGUUUAAGUUCUGAUCGCU | 22.2 | 47.2 |  | 
UUCAUGUGAGGAUAUAGUACUCUUUCUAUUAUUUUUGAGUAUUAGAAGGCACAUGAGGAUCACCCAUGUAGUAC | 89.7 | 18.8 |  | 
CUCAUGUGAGGAUAUGUGAUCAACCUUCUGUAUAGAUGAUGACAGAAGGCACAUGAGGAUCACCCAUGUAGAUC | 68.9 | 57.1 |  | 
UUAAAUCAUGUAGGAUAUGCAUGGCGAAGCUACGCAGAAGGACAUGAGGAUCACCCAUGUUAUAGCGUCUGAGUACAGAUGCAA | 79.6 | 268 |  | 
AUAAGCUCGUCAGGAUAUACGUCACUGUUUCGGCAGUGAGGUAUGAUCACAUGAGGAUCACCCAUGUAGAAGGGACGAGCUUAU | 5.24 | 8.29 |  | 
AUCCUGCGAGGAUAUACAUAAUUUUUUUCAUUUUGACUCGAACAUGAGGAUCACCCAUGUAGAAGGUGCUACAC | 36.7 | 32.5 |  | 
GAUCGACCUGAGAAGGCACAUGAGGAUCACCCAUGUUGAACCAUACAUGCCACAAAGUGGCAGUGUGAGGAUAUCAGGUCGAUC | 5.81 | 8.34 |  | 
ACACAUGAGGAUCACCCAUGUAGCUGGCGUCUGCACCAGCCACAGGAUAUACGGCAACACAAGCCGUAGAAGGGUGAUAAACAC |  |  | 67.5 | 21.6
UGUCGGAGCAGAGGAUAUUACAUGAGGAUCACCCAUGUAUGAACCAAUAGCUGGAAACUGCAAUGUAAGAAGGCUGCUCCGACA | 11.9 | 107 |  | 
GGGUGACAUGAGGAUCACCCAUGUCAGGAUAUGAUACUAUGUACUUCGGUACAUAGUAUCAGAAGGGACAUCCC | 48.4 | 158 |  | 
CAGUGCAAUGUAGGAUAUGCUCAGGAUAACUGAGCAGAAGGACAUGAGGAUCACCCAUGUCAAAUGAAAGAUAAUAAAGCACUG | 14.3 | 17.8 |  | 
UCAGGCUUCGAGAAGGACAUGAGGAUCACCCAUGUUAAUAUGUAGCAGCCGUGAGGCUGCAUCAUGUAGGAUAUCGGAGUCUGC | 7.02 | 18.7 |  | 
AAAAAACAUGAGGAUCACCCAUGUGAGGAUAUGACUUAAAUAAAGAAAGAAGAAAUAGUCAGAAGGCACAAAUA | 54.5 | 70.4 |  | 
